In ChEMBL document CHEMBL4130474, “Spirotriazoline oxindoles: A novel chemical scaffold with in vitro anticancer properties” (Eur J Med Chem, 2017):

Experiments:
[1] = Potency index, ratio of IC50 for antiproliferative activity in human p53 (+/+) human HCT116 cells to IC50 for antiproliferative activity in human MDA-MB-231 cells; assay type: functional
HEK-293T = assay: Antiproliferative activity in human HEK293T cells incubated for 72 hrs by MTT assay; assay type: cell-based
In short: (§1)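 Cells grown in RPMI 1640 with 10% FBS, penicillin/streptomycin; seeded at 2 × 10⁵ cells/mL, allowed to adhere 24 h, then exposed 72 h to compounds diluted in medium from DMSO stocks. MTT added after medium change, 3 h, formazan dissolved in DMSO, absorbance at 570 nm. Triplicate wells, at least 3 independent experiments; IC50 by non-linear regression.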

HCT-116 [2] = assay: Antiproliferative activity in p53 (-/-) human HCT116 cells incubated for 72 hrs by MTS assay; assay type: functional, cell-based; details: HCT-116, 72 h
In short: (§2)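 HCT116 p53(+/+) or p53(−/−) seeded at 1 × 10⁵ cells/mL, adhered 24 h, then treated 72 h with compounds diluted from DMSO stocks. Viability by MTS (CellTiter96 AQueous) with absorbance at 490 nm. Duplicate wells, three independent experiments; IC50 by non-linear regression.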

[3] = Selectivity index, ratio of IC50 for antiproliferative activity in HEK293T cells to IC50 for antiproliferative activity in human p53 (-/-) human HCT116 cells; assay type: toxicity, cell-based; details: HEK293T cells versus p53 (-/-) HCT116 cells, read-out: Ratio IC50
[4] = Potency index, ratio of IC50 for antiproliferative activity in human p53 (-/-) human HCT116 cells to IC50 for antiproliferative activity in human MDA-MB-231 cells; assay type: functional
MDA-MB-231 = assay: Antiproliferative activity in human MDA-MB-231 cells incubated for 72 hrs by MTT assay; assay type: functional, cell-based; details: MDA-MB-231, 72 h; in short: as §1
[5] = Selectivity index, ratio of IC50 for antiproliferative activity in HEK293T cells to IC50 for antiproliferative activity in human MDA-MB-231 cells; assay type: toxicity, cell-based; details: HEK293T cells versus MDA-MB-231 cells, read-out: Ratio IC50
In short: (§3)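 Ratio of HEK 293T IC50 to MDA-MB-231 IC50 from 72 h MTT assays.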

MCF7 = assay: Antiproliferative activity in human MCF7 cells incubated for 72 hrs by MTT assay; assay type: functional, cell-based; details: MCF7, 72 h; in short: as §1
[6] = Selectivity index, ratio of IC50 for antiproliferative activity in HEK293T cells to IC50 for antiproliferative activity in human p53 (+/+) human HCT116 cells; assay type: toxicity, cell-based; details: HEK293T cells versus p53 (+/+) HCT116 cells, read-out: Ratio IC50
[7] = Selectivity index, ratio of IC50 for antiproliferative activity in HEK293T cells to IC50 for antiproliferative activity in human MCF7 cells; assay type: toxicity, cell-based; details: HEK293T cells versus MCF7 cells, read-out: Ratio IC50
In short: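 Ratio of HEK 293T IC50 to MCF-7 IC50 from 72 h MTT assays.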

[8] = Potency index, ratio of IC50 for antiproliferative activity in human MCF7 cells to IC50 for antiproliferative activity in human MDA-MB-231 cells; assay type: functional
HCT-116 [9] = assay: Antiproliferative activity in p53 (+/+) human HCT116 cells incubated for 72 hrs by MTS assay; assay type: functional, cell-based; details: HCT-116, 72 h; in short: as §2
[10] = […], ratio of IC50 for antiproliferative activity in HEK293T cells to IC50 for antiproliferative activity in human MDA-MB-231 cells; assay type: toxicity, cell-based; details: HEK293T cells versus MDA-MB-231 cells, read-out: Ratio IC50; in short: as §3
[11] = Potency index, ratio of IC50 for antiproliferative activity in human MDA-MB-231 cells to IC50 for antiproliferative activity in human MCF7 cells; assay type: functional
In short: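 Ratio of MDA-MB-231 IC50 to MCF-7 IC50 from 72 h MTT assays.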

IC50 (HCT-116 [2]) [µM] | IC50 (MDA-MB-231) [µM] | IC50 (MCF7) [µM] | IC50 (HCT-116 [9]) [µM] | SMILES | Ratio IC50 [1] | IC50 (HEK-293T) [µM] | selectivity ratio [3] | Ratio IC50 [4] | selectivity ratio [5] | selectivity ratio [6] | selectivity ratio [7] | Ratio IC50 [8] | selectivity ratio [10] | Ratio IC50 [11]
17.8 | 3.5 | 21.4 | 15.7 | O=C1Nc2ccc(Br)cc2C12N(c1ccccc1)N=C(c1ccccc1)N2c1cccc(Cl)c1 (stereo not drawn) | >=2.4 | 21.6 | < 2 | >=2.4 | ≥ 2.4 | < 2 | < 2 | >=2.4 |  | 
18.5 | 10.7 | 24.1 | 15 | O=C1Nc2ccccc2C12N(c1ccccc1)N=C(c1ccccc1)N2c1ccc(Cl)cc1 (stereo not drawn) |  | > 100 | 2.5 to 4.1 |  |  | 2.5 to 4.1 | 2.5 to 4.1 |  | ≥ 2.5 | 
 | > 100 | 7.3 |  | O=C1Nc2ccc(Br)cc2[C@]12[C@@H](c1ccccc1)C(c1ccccc1)=NN2c1ccccc1 |  | > 100 |  |  |  |  | > 13.7 |  |  | > 13.7
17.2 | 15 | 11.4 | 15 | O=C1Nc2ccc(Br)cc2C12N(c1ccc(Cl)cc1)N=C(c1ccccc1)N2c1cccc(Cl)c1 (stereo not drawn) |  | 16.2 | < 2 |  |  | < 2 | < 2 |  |  | 
22.1 | 12.5 | 13.7 | 19.9 | O=C1Nc2ccccc2C12N(c1ccccc1)N=C(c1ccccc1)N2c1cccc(Cl)c1 (stereo not drawn) |  | 25.7 | < 2 |  |  | < 2 | < 2 |  |  | 
10.8 | 14.6 | 10.1 | 10.8 | O=C1Nc2ccc(Br)cc2C12N(c1ccccc1)N=C(c1ccc(Cl)cc1)N2c1cccc(Cl)c1 (stereo not drawn) |  | 20.3 | < 2 |  |  | < 2 | < 2 |  |  | 
15.9 | 4.6 | 11 | 13.5 | O=C1Nc2ccc(Br)cc2C12N(c1ccccc1)N=C(c1ccccc1)N2c1ccc(F)c(Cl)c1 (stereo not drawn) | >=2.4 | 16.6 | < 2 | >=2.4 | ≥ 2.4 | < 2 | < 2 | >=2.4 |  | 
 | 23.4 | 36.2 |  | O=C1Nc2ccccc2C12N(c1ccccc1)N=C(c1ccccc1)N2c1ccccc1 (stereo not drawn) |  |  |  |  |  |  |  |  |  | 
25.8 | 14.1 | 12.3 | 22.2 | COc1ccc(C2=NN(c3ccccc3)C3(C(=O)Nc4ccc(Br)cc43)N2c2cccc(Cl)c2)cc1 (stereo not drawn) |  | 25.9 | < 2 |  |  | < 2 | < 2 |  |  | 
18.5 | 8.2 | 10.9 | 16.8 | O=C1Nc2ccccc2C12N(c1ccccc1)N=C(c1ccc(Cl)cc1)N2c1ccc(Cl)cc1 (stereo not drawn) |  | 22.7 | < 2 |  |  | < 2 | 2.1 |  |  | 
 | 32.3 | 19.5 |  | O=C1Nc2ccccc2C12N(c1ccccc1)N=C(c1ccccc1)N2c1ccc(F)c(Cl)c1 (stereo not drawn) |  |  |  |  |  |  |  |  |  | 
 |  | 37.7 |  | O=C1Nc2ccc(Cl)cc2[C@]12[C@@H](c1ccccc1)C(c1ccccc1)=NN2c1ccccc1 |  |  |  |  |  |  |  |  |  | 
22.1 | 11.7 | 19.1 | 21.6 | O=C1Nc2ccc(Cl)cc2C12N(c1ccccc1)N=C(c1ccccc1)N2c1ccccc1 (stereo not drawn) |  | 32.6 | < 2 |  |  | < 2 | < 2 |  |  | 
18.5 | 15.7 | 14.2 | 19.8 | O=C1Nc2ccccc2C12N(c1cccc(Cl)c1)N=C(c1ccccc1)N2c1ccc(Cl)cc1 (stereo not drawn) |  | 15.4 | < 2 |  |  | < 2 | < 2 |  |  | 
 | 12.6 | 10 |  | O=C1Nc2ccc(Br)cc2[C@]12[C@@H](c1cccc(Cl)c1)C(c1ccccc1)=NN2c1ccccc1 |  |  |  |  |  |  |  |  |  | 
 | 16.9 | 22.4 |  | O=C1Nc2c(Cl)cccc2[C@]12[C@@H](c1ccccc1)C(c1ccccc1)=NN2c1ccccc1 |  | > 100 |  |  |  |  | > 4.5 |  |  | 
13 | 10.2 | 8 | 12.6 | O=C1Nc2ccc(Br)cc2C12N(c1ccccc1)N=C(c1cccc(Cl)c1)N2c1cccc(Cl)c1 (stereo not drawn) |  | 12.5 | < 2 |  |  | < 2 | < 2 |  |  | 
 | 23.7 | 21.8 |  | O=C1Nc2c(Br)cccc2C12N(c1ccccc1)N=C(c1ccccc1)N2c1ccccc1 (stereo not drawn) |  |  |  |  |  |  |  |  |  | 
31.6 | 11.7 | 10.2 | 21.5 | O=C1Nc2ccc(Br)cc2C12N(c1ccccc1Cl)N=C(c1ccccc1)N2c1cccc(Cl)c1 (stereo not drawn) |  | 20.9 | < 2 |  |  | < 2 | < 2 |  |  | 
16.1 | 11.6 | 13.1 | 17.4 | O=C1Nc2ccccc2C12N(c1ccccc1)N=C(c1cccc(Cl)c1)N2c1ccc(Cl)cc1 (stereo not drawn) |  | 20.5 | < 2 |  |  | < 2 | < 2 |  |  | 
18.7 | 9 | 10.1 | 18.5 | O=C1Nc2ccccc2C12N(c1ccc(Cl)cc1)N=C(c1ccccc1)N2c1ccc(Cl)cc1 (stereo not drawn) |  | 15.8 | < 2 |  |  | < 2 | < 2 |  |  | 
34.6 | 14.5 | 13.1 | 25.3 | O=C1Nc2ccccc2C12N(c1ccccc1Cl)N=C(c1cccc(Cl)c1)N2c1ccc(Cl)cc1 (stereo not drawn) |  | 35 | < 2 |  |  | < 2 | 2.7 |  |  | 
13.1 | 10.7 | 9.8 | 12 | O=C1Nc2ccc(Br)cc2C12N(c1cccc(Cl)c1)N=C(c1ccccc1)N2c1cccc(Cl)c1 (stereo not drawn) |  | 16.9 | < 2 |  |  | < 2 | < 2 |  |  | 
 |  | > 100 |  | O=C1Nc2ccccc2[C@]12[C@@H](c1ccccc1)C(c1ccccc1)=NN2c1ccccc1 |  |  |  |  |  |  |  |  |  | 
 | 24.8 | 28.4 |  | O=C1Nc2ccccc2C12N(c1ccccc1Cl)N=C(c1ccccc1)N2c1ccc(Cl)cc1 (stereo not drawn) |  |  |  |  |  |  |  |  |  | 
20.1 | 8.9 | 10.8 | 23.7 | O=C1Nc2c(Cl)cccc2C12N(c1ccccc1)N=C(c1ccccc1)N2c1ccccc1 (stereo not drawn) |  | > 100 | 2.5 to 4.2 |  |  | 2.5 to 4.2 | 2.5 to 9.3 |  | ≥ 2.5 | 
9 | 7 | 6.9 | 10.2 | O=C1Nc2ccc(Br)cc2C12N(c1cccc(Cl)c1)N=C(c1cccc(Cl)c1)N2c1cccc(Cl)c1 (stereo not drawn) |  | 9 | < 2 |  |  | < 2 | < 2 |  |  | 
18.2 | 5.2 | 16.8 | 16.3 | O=C1Nc2ccc(Br)cc2C12N(c1ccccc1)N=C(c1ccccc1)N2c1ccc(Cl)cc1 (stereo not drawn) | >=2.4 | 21.6 | < 2 | >=2.4 | ≥ 2.4 | < 2 | < 2 | >=2.4 |  | 

SMILES | IC50 (HCT-116 [2]) [µM] | IC50 (MDA-MB-231) [µM] | IC50 (MCF7) [µM] | IC50 (HCT-116 [9]) [µM] | Ratio IC50 [1] | IC50 (HEK-293T) [µM] | selectivity ratio [3] | Ratio IC50 [4] | selectivity ratio [5] | selectivity ratio [6] | selectivity ratio [7] | Ratio IC50 [8] | selectivity ratio [10] | Ratio IC50 [11]
COc1ccc(C2=N[C@@H](c3ccc(Cl)cc3)[C@@H](c3ccc(Cl)cc3)N2C(=O)N2CCNC(=O)C2)c(OC(C)C)c1 [NUTLIN-3] | 47.8 |  |  |  |  |  |  |  |  |  |  |  |  | 
